According to ChEMBL document CHEMBL5678813, “Optimization of a novel series of N-phenylindoline-5-sulfonamide-based acyl CoA:monoacylglycerol acyltransferase-2 inhibitors: Mitigation of CYP3A4 time-dependent inhibition and phototoxic liabilities” (Bioorg Med Chem, 2015):

Columns and labels:
[1] = target: 2-acylglycerol O-acyltransferase 2 (Homo sapiens, UniProt Q3SYC2); experiment: Inhibition of N-terminal FLAG-tagged full-length human MGAT2 expressed in human FreeStyle 293-F cell membrane using 13Cx18oleoyl-CoA and 2-oleoyl-glycerol as substrate preincubated for 60 mins followed by substrate addition and measured after 30 mins by RapidFire mass spectrometric analysis; type: cell membranes
Procedure, shortened: (§1)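 FreeStyle293 cells transfected and harvested after 2 days; total membranes isolated by ultracentrifugation. Reaction started with 13C18 oleoyl-CoA and 2-oleoyl-glycerol (20 µM each), run 30 min at room temperature. Stopped with acetonitrile/formic acid containing 1,2-dioleoyl-glycerol; read by RapidFire/MS.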

[2] = target: CYP3A4 (Homo sapiens, UniProt P08684); experiment: (§2) Time-dependent inhibition of CYP3A4 in human liver microsomes using testosterone as substrate assessed as remaining activity at 30 uM preincubated with compound in presence of NADPH-generating system followed by substrate addition by UPLC analysis relative to control; type: ADME, Microsome; settings: human liver microsomes, probe testosterone, read-out: Activity
Procedure, shortened: (§3)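 Compound at 30 µM preincubated at 37 °C with human liver microsomes in pH 7.4 phosphate buffer plus an NADPH-generating system. CYP3A4 activity then measured as testosterone 6β-hydroxylation by UPLC, expressed as % of DMSO control. Remaining activity = preincubated activity ÷ non-preincubated activity × 100; n = 2.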

[3] = 1-Octanol/aqueous buffer partition coefficient, logD of the compound at pH 7.4 by HPLC analysis; type: physicochemical
[4] = test system: NIH3T3; experiment: Cytotoxicity against BALB/c mouse 3T3 cells assessed as reduction in cell viability at 6.25 uM incubated for 1 hrs in absence of UV irradiation by Celltiter-Glo assay relative to control; type: toxicity, cell-based; settings: nih3t3, 1 h
Procedure, shortened: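 BALB/c 3T3 cells seeded at 2.5 × 10^3 cells/well and grown 1 day. Compound at 6.25 µM in EBSS with 1 mM HEPES, preincubated 1 h. Plate kept dark (–UV) while the paired plate was irradiated. Medium replaced, cultured 24 h more. Viability read as cellular ATP by CellTiter-Glo, % of 1% DMSO control; n = 3, mean ± SD.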

[5] = AUC in mouse at 1 mg/kg, po administered as cassette dose by LC/MS/MS analysis; type: ADME, organism-based; settings: in vivo
Procedure, shortened: (§4)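 Non-fasted mice dosed by cassette, iv 0.1 mg/kg or po 1 mg/kg suspended in 0.5% methylcellulose aqueous solution; plasma obtained from blood by centrifugation, deproteinized with acetonitrile, and compound concentrations measured by LC/MS/MS.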

[6] = MRT in mouse at 1 mg/kg, po administered as cassette dose by LC/MS/MS analysis; type: ADME, organism-based; settings: in vivo; procedure, shortened: as §4
[7] = Total clearance in mouse at 0.1 mg/kg, iv administered as cassette dose by LC/MS/MS analysis; type: ADME, organism-based; settings: in vivo; procedure, shortened: as §4
[8] = Permeability of compound at pH 7.4 by PAMPA assay; type: ADME; settings: read-out: permeability
Procedure, shortened: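 Passive permeability measured by PAMPA at pH 7.4.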

[9] = Oral bioavailability in mouse at 1 mg/kg administered as cassette dose by LC/MS/MS analysis; type: ADME, organism-based; settings: in vivo; procedure, shortened: as §4
[10] = Metabolic stability in mouse liver microsomes assessed as intrinsic clearance at 1 uM incubated for 15 to 30 mins in presence of NADPH-generating system by LC/MS/MS analysis; type: ADME, Microsome; settings: time 15-30 min, read-out: CLH
Procedure, shortened: (§5)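 Compound at 1 µM with 0.2 mg/mL liver microsomal protein in 50 mM phosphate buffer pH 7.4. Reaction started by NADPH-generating system (5 mM MgCl2, 5 mM glucose-6-phosphate, 0.5 mM β-NADP+, 1.5 U/mL G6PDH). Stopped with acetonitrile at 15 and 30 min and analysed by LC/MS/MS. Velocity taken as slope of concentration–time plot.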

[11] = Volume of distribution at steady state in mouse at 0.1 mg/kg, iv administered as cassette dose by LC/MS/MS analysis; type: ADME, organism-based; settings: in vivo, read-out: Vdss; procedure, shortened: as §4
[12] = target: 2-acylglycerol O-acyltransferase 2 (Mus musculus, UniProt Q80W94); experiment: Inhibition of N-terminal FLAG-tagged full-length mouse MGAT2 expressed in human FreeStyle 293-F cell membrane using 13Cx18oleoyl-CoA and 2-oleoyl-glycerol as substrate preincubated for 60 mins followed by substrate addition and measured after 30 mins by RapidFire mass spectrometric analysis; type: cell membranes; procedure, shortened: as §1
[13] = Metabolic stability in human liver microsomes assessed as intrinsic clearance at 1 uM incubated for 15 to 30 mins in presence of NADPH-generating system by LC/MS/MS analysis; type: ADME, Microsome; settings: time 15-30 min, read-out: CLH; procedure, shortened: as §5
[14] = target: Cytochrome P450 3A4 (Homo sapiens, UniProt P08684); experiment: as §2; type: ADME, Microsome; settings: microsomes, 30 µM; procedure, shortened: as §3
Cytochrome P450 3A4, sequence (P08684 whole entry): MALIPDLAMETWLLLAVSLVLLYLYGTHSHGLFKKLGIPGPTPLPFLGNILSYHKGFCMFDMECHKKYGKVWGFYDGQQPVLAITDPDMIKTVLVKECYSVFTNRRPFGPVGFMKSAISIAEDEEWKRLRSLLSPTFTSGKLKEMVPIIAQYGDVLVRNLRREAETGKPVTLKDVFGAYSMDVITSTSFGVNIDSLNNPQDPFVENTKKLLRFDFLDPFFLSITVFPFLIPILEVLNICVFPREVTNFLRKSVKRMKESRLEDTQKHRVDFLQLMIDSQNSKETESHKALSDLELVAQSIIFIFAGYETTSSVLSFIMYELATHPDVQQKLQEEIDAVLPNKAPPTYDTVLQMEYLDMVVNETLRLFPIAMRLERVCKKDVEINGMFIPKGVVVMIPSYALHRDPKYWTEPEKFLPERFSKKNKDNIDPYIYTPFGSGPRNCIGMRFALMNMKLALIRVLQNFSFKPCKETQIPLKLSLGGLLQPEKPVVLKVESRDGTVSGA

CYP3A4, sequence (P08684 whole entry): as above
2-acylglycerol O-acyltransferase 2 (Homo sapiens, UniProt Q3SYC2), sequence (Q3SYC2 whole entry): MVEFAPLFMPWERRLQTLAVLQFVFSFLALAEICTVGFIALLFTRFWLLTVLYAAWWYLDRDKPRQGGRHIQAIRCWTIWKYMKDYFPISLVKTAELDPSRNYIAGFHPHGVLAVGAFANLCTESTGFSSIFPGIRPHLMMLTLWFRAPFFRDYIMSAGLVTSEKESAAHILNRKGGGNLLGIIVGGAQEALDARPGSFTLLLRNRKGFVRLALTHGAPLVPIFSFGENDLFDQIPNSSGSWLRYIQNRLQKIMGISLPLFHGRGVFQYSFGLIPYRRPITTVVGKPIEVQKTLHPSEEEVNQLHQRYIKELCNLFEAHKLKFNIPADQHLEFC
2-acylglycerol O-acyltransferase 2 (Mus musculus, UniProt Q80W94), sequence (Q80W94 whole entry): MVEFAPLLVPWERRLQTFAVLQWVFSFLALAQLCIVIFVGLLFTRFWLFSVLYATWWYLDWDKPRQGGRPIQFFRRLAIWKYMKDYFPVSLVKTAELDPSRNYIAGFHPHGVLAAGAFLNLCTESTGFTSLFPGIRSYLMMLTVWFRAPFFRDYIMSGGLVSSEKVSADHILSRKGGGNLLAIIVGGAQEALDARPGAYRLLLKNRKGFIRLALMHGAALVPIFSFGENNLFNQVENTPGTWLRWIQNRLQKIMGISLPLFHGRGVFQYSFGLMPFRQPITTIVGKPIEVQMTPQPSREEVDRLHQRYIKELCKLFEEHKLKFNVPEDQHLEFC

IC50 [1] [nM] | activity at 30 µM [2] [%] | logD [3] | Structure (SMILES) | Activity [4] [%] | further results
75 | 95 | 3.4 | O=C1CCCN1c1cc(S(=O)(=O)Nc2c(F)cc(F)cc2F)cc2c1N(C(=O)OC1CCN(CC(F)(F)C(F)(F)F)CC1)CC2 | – | –
19 | 82 | 3.8 | O=C1CCCN1c1cc(S(=O)(=O)Nc2c(F)cc(Cl)cc2F)cc2c1N(C(=O)OC1CCN(CC(F)(F)C(F)(F)F)CC1)CC2 | – | –
30 | 89 | 3.3 | O=C1CCCN1c1cc(S(=O)(=O)Nc2c(F)cc(Cl)cc2F)cc2c1N(C(=O)Nc1ccc(C(F)(F)F)cc1)CC2 | – | –
6.2 | – | 3.1 | O=C1CCCN1c1cc(S(=O)(=O)Nc2c(F)cc(Cl)cc2F)cc2c1N(c1ncc(-n3cc(C(F)(F)F)cn3)cn1)CC2 | 109 | –
2.1 | – | 2.9 | Cc1cc(C(F)(F)F)nn1-c1cnc(N2CCc3cc(S(=O)(=O)Nc4c(F)cc(Cl)cc4F)cc(N4CCCC4=O)c32)nc1 | 112 | AUC [5]: 1120 ng·h/mL; MRT [6]: 2.6 h; clearance [7]: 7.85 mL/min/kg; Papp [8]: 18.5 ×10⁻⁶ cm/s; bioavailability [9]: 52%; microsomal CLint at 1 µM [10]: 27 µL/min/mg; Vd [11]: 1.02 L/kg; IC50 [12]: 1.1 nM
3.7 | – | 2.7 | Cn1nc(C(F)(F)F)cc1-c1cnc(N2CCc3cc(S(=O)(=O)Nc4c(F)cc(Cl)cc4F)cc(N4CCNC4=O)c32)nc1 | 111 | AUC [5]: 72 ng·h/mL; MRT [6]: 2.3 h; clearance [7]: 39.5 mL/min/kg; Papp [8]: 4 ×10⁻⁶ cm/s; bioavailability [9]: 16%; microsomal CLint at 1 µM [10]: 33 µL/min/mg; microsomal CLint at 1 µM [13]: 4 µL/min/mg; Vd [11]: 1.96 L/kg; IC50 [12]: 1.9 nM
3.4 | 43 | – | O=C1CCCN1c1cc(S(=O)(=O)Nc2ccc(F)cc2F)cc2c1N(C(=O)Nc1ccc(C(F)(F)F)cc1)CC2 | – | –
0.25 | – | 4.5 | O=C1CCCN1c1cc(S(=O)(=O)Nc2c(F)cc(Cl)cc2F)cc2c1N(c1ccc(-c3ccc(C(F)(F)F)cc3)cc1)CC2 | 95 | TDI [14]: Not Active
42 | 93 | 4.1 | O=C1CCCN1c1cc(S(=O)(=O)Nc2ccc(C(F)(F)F)cc2F)cc2c1N(C(=O)OC1CCN(CC(F)(F)C(F)(F)F)CC1)CC2 | – | –
4.1 | 59 | 3.7 | O=C1CCCN1c1cc(S(=O)(=O)Nc2ccc(F)cc2F)cc2c1N(C(=O)OC1CCN(CC(F)(F)C(F)(F)F)CC1)CC2 | – | –
0.42 | – | 4.1 | O=C1CCCN1c1cc(S(=O)(=O)Nc2c(F)cc(Cl)cc2F)cc2c1N(c1ncc(-c3ccc(C(F)(F)F)cc3F)cn1)CC2 | 98 | –
8.2 | – | 3.1 | O=C1CCCN1c1cc(S(=O)(=O)Nc2c(F)cc(Cl)cc2F)cc2c1N(c1ncc(-n3ccc(C(F)(F)F)n3)cn1)CC2 | 105 | –
0.69 | – | 3.8 | O=C1CCCN1c1cc(S(=O)(=O)Nc2c(F)cc(Cl)cc2F)cc2c1N(c1ncc(-c3ccc(C(F)(F)F)cc3)cn1)CC2 | 105 | TDI [14]: Not Active
1 | 13 | – | CC(=O)Nc1cc(S(=O)(=O)Nc2ccc(F)cc2F)cc2c1N(CCc1ccccc1)CC2 | – | –
